# From article PMC9907361 (Gastric cancer : official journal of the International …, 2021)
# Entries after “also recorded” stand apart in the source; their conditions may differ.
# What was measured:
# [1] = system: AGS cells overexpressing WNT1; assay: Lactose/mannose treatment of WNT1-overexpressing AGS cells; assay type: cell-based, human; settings: 50 mM, 4 h preincubation
# Method in brief: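 AGS cells were transfected with HA-WNT1. Lactose or mannose (50 mM) was added 4 h before cell extraction, and the indicated proteins were then detected in the extracts.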
# cells = settings: cited from earlier work
# AGS cells = assay type: cell-based, human
# [2] = target: human STAT3 (residues 127–688) (Homo sapiens, UniProt P40763); assay: ITC binding of galectin-3 peptides to STAT3; settings: abstract statement
# Method in brief: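 Human STAT3 residues 127–688 was expressed from pET22b(+) and purified. ITC was run at 25 °C. Wild-type and Y45-phosphorylated galectin-3 peptides (140 μM each) in 20 mM Tris pH 7.5, 300 mM NaCl were injected at 220 s intervals into 7 μM STAT3. Heats of dilution from buffer controls were subtracted, and data were fitted to a single set of binding sites model.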
# human STAT3 (residues 127–688), sequence (P40763 127-688): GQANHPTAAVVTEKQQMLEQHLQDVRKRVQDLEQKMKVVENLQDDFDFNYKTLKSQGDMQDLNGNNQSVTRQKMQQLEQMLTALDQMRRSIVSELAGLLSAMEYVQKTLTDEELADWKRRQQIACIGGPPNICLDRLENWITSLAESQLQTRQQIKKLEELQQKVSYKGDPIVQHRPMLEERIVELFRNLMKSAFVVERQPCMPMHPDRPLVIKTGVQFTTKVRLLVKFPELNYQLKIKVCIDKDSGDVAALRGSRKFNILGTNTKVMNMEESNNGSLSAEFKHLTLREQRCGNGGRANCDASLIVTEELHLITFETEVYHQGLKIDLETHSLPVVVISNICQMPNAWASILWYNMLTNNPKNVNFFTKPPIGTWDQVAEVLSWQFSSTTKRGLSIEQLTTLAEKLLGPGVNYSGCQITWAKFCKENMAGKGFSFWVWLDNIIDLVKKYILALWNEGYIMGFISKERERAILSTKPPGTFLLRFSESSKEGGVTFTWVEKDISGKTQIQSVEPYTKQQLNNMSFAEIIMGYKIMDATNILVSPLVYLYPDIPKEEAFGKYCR
compound,measurement,setting,value
OC[C@H]1O[C@@H](O[C@H]2[C@H](O)[C@@H](O)C(O)O[C@@H]2CO)[C@H](O)[C@@H](O)[C@H]1O (mixture of isomers) [lactose],inhibition of STAT3 phosphorylation,[1],did not inhibit
same,inhibition of β-catenin stability,[1],did not inhibit
same,cellular uptake of lactose,cells; stated without reference,too polar to be taken up by the cells
OC[C@H]1O[C@H](Sc2ccc(Cl)c(Cl)c2)[C@H](O)[C@@H](n2cc(-c3cc(F)c(F)c(F)c3)nn2)[C@H]1O [GB1107],uptake across cell membranes,cells,improved uptake across cell membranes; also recorded: can penetrate into cells
OC[C@H]1OC(O)[C@@H](O)[C@@H](O)[C@@H]1O (stereo partly drawn) [mannose],inhibition of STAT3 phosphorylation,[1],did not inhibit
same,inhibition of β-catenin stability,[1],did not inhibit
IL-6: IL-6 cytokine,STAT3 phosphorylation on IL-6 treatment,"AGS cells; AGS cells, IL-6 alone",induced STAT3 phosphorylation
YPGQ [peptide of galectin-3 (Y45-Q48)],direct binding to the STAT3 SH2 domain,[2],directly bound to the STAT3 SH2 domain
same,enhancement of STAT3 phosphorylation,AGS cells; abstract statement,enhanced its phosphorylation
